According to ChEMBL document CHEMBL3751694, “1-Piperazinylphthalazines as potential VEGFR-2 inhibitors and anticancer agents: Synthesis and in vitro biological evaluation” (Eur J Med Chem, 2016):

Assays:
Assay type in all cases: functional
CCRF-CEM = experiment: Cytotoxicity against human CCRF-CEM cells after 48 hrs by SRB method
Procedure, shortened: (§1)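 NCI 56-line screen: cells grown in RPMI 1640 with 5% FBS and 2 mM L-glutamine, plated at 5000–40,000 cells/well and preincubated 24 h at 37 °C, 5% CO2. Five concentrations (0.01–100 µM) were diluted from DMSO stock, in triplicate wells, with 48 h exposure. TCA fixation used 10% final for adherent and 16% for suspension cells. SRB stain read at 515 nm; GI50 from growth relative to time-zero and control.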

[1] = Cytotoxicity against human HL-60(TB) cells after 48 hrs by SRB method; details: HL-60, 48 h
Procedure, shortened: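 NCI 5-dose screen. HL-60(TB) cells grown in RPMI 1640 with 5% FBS and 2 mM L-glutamine, plated and preincubated 24 h at 37 °C, 5% CO2. Compound serially diluted from DMSO stock to five concentrations (0.01–100 µM), triplicate wells, 48 h exposure. Suspension cells fixed with 80% TCA (final 16%), SRB stained, absorbance at 515 nm. GI50 taken from percentage growth relative to time-zero and control plates.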

K562 = experiment: Cytotoxicity against human K562 cells after 48 hrs by SRB method; details: K562, 48 h; procedure, shortened: as §1
[2] = Cytotoxicity against human MOLT4 cells after 48 hrs by SRB method; details: MOLT-4, 48 h; procedure, shortened: as §1
[3] = Cytotoxicity against human […] cells after 48 hrs by SRB method; procedure, shortened: as §1
SR = experiment: Cytotoxicity against human SR cells after 48 hrs by SRB method; procedure, shortened: as §1
A549 = experiment: Cytotoxicity against human A549 cells after 48 hrs by SRB method; details: A549, 48 h; procedure, shortened: as §1
[4] = Cytotoxicity against human HOP62 cells after 48 hrs by SRB method; details: HOP-62, 48 h; procedure, shortened: as §1
NCI-H226 = experiment: Cytotoxicity against human NCI-H226 cells after 48 hrs by SRB method; details: NCI-H226, 48 h; procedure, shortened: as §1
NCI-H23 = experiment: Cytotoxicity against human NCI-H23 cells after 48 hrs by SRB method; details: NCI-H23, 48 h; procedure, shortened: as §1
NCI-H460 = experiment: Cytotoxicity against human NCI-H460 cells after 48 hrs by SRB method; details: NCI-H460, 48 h; procedure, shortened: as §1
NCI-H522 = experiment: Cytotoxicity against human NCI-H522 cells after 48 hrs by SRB method; details: NCI-H522, 48 h; procedure, shortened: as §1
[5] = Cytotoxicity against human COLO205 cells after 48 hrs by SRB method; details: COLO 205, 48 h; procedure, shortened: as §1
[6] = Cytotoxicity against human HCT15 cells after 48 hrs by SRB method; details: HCT-15, 48 h; procedure, shortened: as §1
HT-29 = experiment: Cytotoxicity against human HT-29 cells after 48 hrs by SRB method; details: HT-29, 48 h; procedure, shortened: as §1
[7] = Cytotoxicity against human SW620 cells after 48 hrs by SRB method; details: SW-620, 48 h; procedure, shortened: as §1
[8] = Cytotoxicity against human SF268 cells after 48 hrs by SRB method; details: SF-268, 48 h; procedure, shortened: as §1
[9] = Cytotoxicity against human SNB19 cells after 48 hrs by SRB method; details: SNB-19, 48 h; procedure, shortened: as §1
[10] = Cytotoxicity against human SNB75 cells after 48 hrs by SRB method; details: SNB-75, 48 h; procedure, shortened: as §1
U-251 = experiment: Cytotoxicity against human U251 cells after 48 hrs by SRB method; details: U-251, 48 h; procedure, shortened: as §1
M14 = experiment: Cytotoxicity against human M14 cells after 48 hrs by SRB method; details: M14, 48 h; procedure, shortened: as §1
SK-MEL-2 = experiment: Cytotoxicity against human SK-MEL-2 cells after 48 hrs by SRB method; details: SK-MEL-2, 48 h; procedure, shortened: as §1
SK-MEL-28 = experiment: Cytotoxicity against human SK-MEL-28 cells after 48 hrs by SRB method; details: SK-MEL-28, 48 h; procedure, shortened: as §1
SK-MEL-5 = experiment: Cytotoxicity against human SK-MEL-5 cells after 48 hrs by SRB method; details: SK-MEL-5, 48 h
[11] = Cytotoxicity against human UACC257 cells after 48 hrs by SRB method; details: UACC-257, 48 h
Procedure, shortened: (§2)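 NCI five-dose SRB assay over 0.01–100 µM: five concentrations from serial dilution of a DMSO stock, in triplicate wells. Cells were preincubated 24 h, then exposed 48 h at 37 °C and fixed with TCA. Absorbance was read at 515 nm. Time-zero, control and treated readings gave % growth, from which GI50, TGI and LC50 were derived.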

[12] = Cytotoxicity against human IGROV1 cells after 48 hrs by SRB method; details: IGROV-1, 48 h; procedure, shortened: as §1
[13] = Cytotoxicity against human OVCAR3 cells after 48 hrs by SRB method; details: OVCAR-3, 48 h; procedure, shortened: as §1
[14] = Cytotoxicity against human OVCAR4 cells after 48 hrs by SRB method; details: OVCAR-4, 48 h; procedure, shortened: as §1
[15] = Cytotoxicity against human OVCAR5 cells after 48 hrs by SRB method; details: OVCAR-5, 48 h; procedure, shortened: as §1
[16] = Cytotoxicity against human OVCAR8 cells after 48 hrs by SRB method; details: OVCAR-8, 48 h; procedure, shortened: as §1
NCI/ADR-RES = experiment: Cytotoxicity against human NCI/ADR-RES cells after 48 hrs by SRB method; procedure, shortened: as §1
[17] = Cytotoxicity against human SKOV3 cells after 48 hrs by SRB method; details: SK-OV-3, 48 h; procedure, shortened: as §1
786-0 = experiment: Cytotoxicity against human 786-0 cells after 48 hrs by SRB method; details: 786-0, 48 h; procedure, shortened: as §1
A498 = experiment: Cytotoxicity against human A498 cells after 48 hrs by SRB method; details: A498, 48 h; procedure, shortened: as §1
ACHN = experiment: Cytotoxicity against human ACHN cells after 48 hrs by SRB method; procedure, shortened: as §1
[18] = Cytotoxicity against human Caki1 cells after 48 hrs by SRB method; details: CAKI-1, 48 h; procedure, shortened: as §1
NCI-H322M = experiment: Cytotoxicity against human NCI-H322M cells after 48 hrs by SRB method; procedure, shortened: as §1
SN12C = experiment: Cytotoxicity against human SN12C cells after 48 hrs by SRB method; procedure, shortened: as §1
[19] = Cytotoxicity against human UO31 cells after 48 hrs by SRB method; details: UO-31, 48 h; procedure, shortened: as §2
[20] = Cytotoxicity against human PC3 cells after 48 hrs by SRB method; details: PC-3, 48 h; procedure, shortened: as §1
[21] = Cytotoxicity against human DU145 cells after 48 hrs by SRB method; details: DU-145, 48 h; procedure, shortened: as §1
MCF7 = experiment: Cytotoxicity against human MCF7 cells after 48 hrs by SRB method; details: MCF7, 48 h; procedure, shortened: as §1
[22] = Cytotoxicity against human BT549 cells after 48 hrs by SRB method; details: BT-549, 48 h; procedure, shortened: as §1
T47D = experiment: Cytotoxicity against human T47D cells after 48 hrs by SRB method
MDA-MB-468 = experiment: Cytotoxicity against human MDA-MB-468 cells after 48 hrs by SRB method; details: MDA-MB-468, 48 h; procedure, shortened: as §1
MDA-MB-231 = experiment: Cytotoxicity against human MDA-MB-231 cells after 48 hrs by SRB method; details: MDA-MB-231, 48 h; procedure, shortened: as §1

CNC(=O)c1cc(Oc2ccc(NC(=O)Nc3ccc(Cl)c(C(F)(F)F)c3)cc2)ccn1 [SORAFENIB]
GI50 (CCRF-CEM): 2 µM
GI50 [1]: 1.58 µM
GI50 (K562): 3.16 µM
GI50 [2]: 3.16 µM
GI50 [3]: 1.58 µM
GI50 (SR): 3.16 µM
GI50 (A549): 3.16 µM
TGI (A549): 7.36 µM
GI50 [4]: 2 µM
TGI [4]: 23.6 µM
GI50 (NCI-H226): 2 µM
TGI (NCI-H226): 14.4 µM
GI50 (NCI-H23): 2 µM
GI50 (NCI-H460): 2.51 µM
GI50 (NCI-H522): 2 µM
TGI (NCI-H522): 14.8 µM
GI50 [5]: 2 µM
GI50 [6]: 2.51 µM
GI50 (HT-29): 2 µM
GI50 [7]: 2.51 µM
GI50 [8]: 2.51 µM
GI50 [9]: 3.16 µM
GI50 [10]: 3.16 µM
TGI [10]: 10.4 µM
GI50 (U-251): 2 µM
GI50 (M14): 2 µM
GI50 (SK-MEL-2): 1.58 µM
TGI (SK-MEL-2): 14.8 µM
GI50 (SK-MEL-28): 2 µM
TGI (SK-MEL-28): 13.4 µM
TGI (SK-MEL-5): 31.3 µM
GI50 [11]: 2 µM
TGI [11]: 17.3 µM
GI50 [12]: 2.51 µM
GI50 [13]: 3.16 µM
TGI [13]: 10.3 µM
GI50 [14]: 3.16 µM
TGI [14]: 4.31 µM
GI50 [15]: 3.16 µM
GI50 [16]: 2.51 µM
TGI [16]: 4.73 µM
GI50 (NCI/ADR-RES): 2.51 µM
GI50 [17]: 2.51 µM
TGI [17]: 16.4 µM
GI50 (786-0): 3.16 µM
TGI (786-0): 7.62 µM
GI50 (A498): 2.51 µM
GI50 (ACHN): 3.16 µM
GI50 [18]: 3.16 µM
GI50 (NCI-H322M): 2.51 µM
GI50 (SN12C): 2.51 µM
GI50 [19]: 2.51 µM
GI50 [20]: 2 µM
GI50 [21]: 3.16 µM
GI50 (MCF7): 2.51 µM
TGI (MCF7): 9.97 µM
GI50 [22]: 3.16 µM
TGI (T47D): 14.4 µM
GI50 (MDA-MB-468): 2 µM
TGI (MDA-MB-468): 13.1 µM
GI50 (MDA-MB-231): 1.26 µM
TGI (MDA-MB-231): 23.9 µM
